According to ChEMBL document CHEMBL1121479, “Simple beta-lactam compounds derived from 6-aminopenicillanic acid” (1980):
≈ marks a conversion by molar mass, not a printed value. One block for each compound: values may come before it.

Columns and labels:
Salmonella typhimurium [1] = experiment: Evaluated for the minimum inhibitory concentration (MIC) which inhibits the growth of Salmonella Typhimurium ATCC 13311 (gram-negative); assay type: functional, Salmonella enterica subsp. enterica serovar Typhimurium; conditions: Salmonella enterica
Summary of the method: (§1)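 Agar dilution on trypticase soy agar plates holding sample or standard at 0 to 200 μg/mL agar. Solutions were made and diluted in Me₂SO or water. Each plate was inoculated twice with every organism using a Steers replicator and incubated 18 h at 37 °C. MIC was taken as the lowest level that inhibited growth.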

Bacillus subtilis [2] = experiment: Evaluated for the minimum inhibitory concentration (MIC) which inhibits the growth of Bacillus subtilis ATCC 6051 (gram-positive); assay type: functional; summary of the method: as §1
Proteus vulgaris [3] = experiment: Evaluated for the minimum inhibitory concentration (MIC) which inhibits the growth of Proteus vulgaris ATCC 6380 (gram-negative); assay type: functional; summary of the method: as §1
Micrococcus luteus [4] = experiment: Evaluated for the minimum inhibitory concentration (MIC) which inhibits the growth of Sarcina lutea ATCC 9341 (gram-positive); assay type: functional; summary of the method: as §1
Serratia marcescens [5] = experiment: Evaluated for the minimum inhibitory concentration (MIC) which inhibits the growth of Serratia marcescens MIT B-43 (gram-negative); assay type: functional; summary of the method: as §1
Staphylococcus aureus [6] = experiment: Evaluated for the minimum inhibitory concentration (MIC) which inhibits the growth of Staphylococcus aureus ATCC 25923 (gram-positive); assay type: functional; summary of the method: as §1
Shigella sonnei [7] = experiment: Evaluated for the minimum inhibitory concentration (MIC) which inhibits the growth of Shigella sonnei ATCC 11060 (gram-negative); assay type: functional; summary of the method: as §1
Pseudomonas aeruginosa [8] = experiment: Evaluated for the minimum inhibitory concentration (MIC) which inhibits the growth of Pseudomonas aeruginosa ATCC 9721 (gram-negative); assay type: functional; summary of the method: as §1
[9] = system: Staphylococcus epidermidis; experiment: Evaluated for the minimum inhibitory concentration (MIC) which inhibits the growth of Staphylococcus epidermidis ATCC 14990 (gram-positive); assay type: functional; summary of the method: as §1
Streptococcus pyogenes [10] = experiment: Evaluated for the minimum inhibitory concentration (MIC) which inhibits the growth of Streptococcus pyogenes ATCC 10389 (gram-positive); assay type: functional; summary of the method: as §1
Enterobacter cloacae [11] = experiment: Evaluated for the minimum inhibitory concentration (MIC) which inhibits the growth of Enterobacter cloacae ATCC 13047 (gram-negative); assay type: functional; summary of the method: as §1
Proteus mirabilis [12] = experiment: Evaluated for the minimum inhibitory concentration (MIC) which inhibits the growth of Proteus mirabilis MIT B-52 (gram-negative); assay type: functional; summary of the method: as §1
Escherichia coli [13] = experiment: Evaluated for the minimum inhibitory concentration (MIC) which inhibits the growth of Escherichia coli ATCC 25922 (gram-negative); assay type: functional; summary of the method: as §1
Klebsiella pneumoniae [14] = experiment: Evaluated for the minimum inhibitory concentration (MIC) which inhibits the growth of Klebsiella pneumoniae ATCC 27736 (gram-negative); assay type: functional; summary of the method: as §1
Proteus vulgaris [15] = experiment: Evaluated for the minimum inhibitory concentration (MIC) which inhibits the growth of Proteus vulgaris ATCC 6380; assay type: functional; summary of the method: as §1
Escherichia coli [16] = experiment: Evaluated for the minimum inhibitory concentration (MIC) which inhibits the growth of Escherichia coli ATCC 25922; assay type: functional; summary of the method: as §1
[17] = system: Staphylococcus epidermidis; experiment: Evaluated for the minimum inhibitory concentration (MIC) which inhibits the growth of Staphylococcus epidermidis ATCC 14990; assay type: functional; summary of the method: as §1
Micrococcus luteus [18] = experiment: Evaluated for the minimum inhibitory concentration (MIC) which inhibits the growth of Sarcina lutea ATCC 9341; assay type: functional; summary of the method: as §1
Enterobacter cloacae [19] = experiment: Evaluated for the minimum inhibitory concentration (MIC) which inhibits the growth of Enterobacter cloacae ATCC 13047; assay type: functional; summary of the method: as §1
Bacillus subtilis [20] = experiment: Evaluated for the minimum inhibitory concentration (MIC) which inhibits the growth of Bacillus subtilis ATCC 6051; assay type: functional; summary of the method: as §1
Streptococcus pyogenes [21] = experiment: Evaluated for the minimum inhibitory concentration (MIC) which inhibits the growth of Streptococcus pyogenes ATCC 10389; assay type: functional; summary of the method: as §1
Salmonella typhimurium [22] = experiment: Evaluated for the minimum inhibitory concentration (MIC) which inhibits the growth of; assay type: functional, salmonella typhimurium a; conditions: Salmonella enterica; summary of the method: as §1
Shigella sonnei [23] = experiment: Evaluated for the minimum inhibitory concentration (MIC) which inhibits the growth of Shigella sonnei ATCC 11060; assay type: functional; summary of the method: as §1
Klebsiella pneumoniae [24] = experiment: Evaluated for the minimum inhibitory concentration (MIC) which inhibits the growth of Klebsiella pneumoniae ATCC 27736; assay type: functional; summary of the method: as §1
Staphylococcus aureus [25] = experiment: Evaluated for the minimum inhibitory concentration (MIC) which inhibits the growth of Staphylococcus aureus ATCC 25923; assay type: functional; summary of the method: as §1
Pseudomonas aeruginosa [26] = experiment: Evaluated for the minimum inhibitory concentration (MIC) which inhibits the growth of Pseudomonas aeruginosa ATCC 9721.; assay type: functional; summary of the method: as §1
Proteus mirabilis [27] = experiment: Evaluated for the minimum inhibitory concentration (MIC) which inhibits the growth of Proteus mirabilis MIT B-52; assay type: functional; summary of the method: as §1
Serratia marcescens [28] = experiment: Evaluated for the minimum inhibitory concentration (MIC) which inhibits the growth of Serratia marcescens MIT B-43; assay type: functional; summary of the method: as §1

- MIC (Salmonella typhimurium [1]): > 100 µg/mL
- MIC (Bacillus subtilis [2]): 25 µg/mL (≈ 144 µM)
- MIC (Proteus vulgaris [3]): > 100 µg/mL
- MIC (Micrococcus luteus [4]): > 100 µg/mL
- MIC (Serratia marcescens [5]): > 100 µg/mL
- MIC (Staphylococcus aureus [6]): > 100 µg/mL
- MIC (Shigella sonnei [7]): > 100 µg/mL
- MIC (Pseudomonas aeruginosa [8]): > 100 µg/mL
- MIC [9]: > 100 µg/mL
- MIC (Streptococcus pyogenes [10]): > 100 µg/mL
- MIC (Enterobacter cloacae [11]): > 100 µg/mL
- MIC (Proteus mirabilis [12]): > 100 µg/mL
- MIC (Escherichia coli [13]): > 100 µg/mL
- MIC (Klebsiella pneumoniae [14]): > 100 µg/mL
Compound: CC1(C)SC2CC(=O)N2C1O (stereo not drawn)

- MIC (Proteus vulgaris [15]): > 100 µg/mL
- MIC (Escherichia coli [16]): > 100 µg/mL
- MIC [17]: > 100 µg/mL
- MIC (Micrococcus luteus [18]): > 100 µg/mL
- MIC (Enterobacter cloacae [19]): > 100 µg/mL
- MIC (Bacillus subtilis [20]): 100 µg/mL (≈ 571 µM)
- MIC (Streptococcus pyogenes [21]): > 100 µg/mL
- MIC (Salmonella typhimurium [22]): > 100 µg/mL
- MIC (Shigella sonnei [23]): > 100 µg/mL
- MIC (Klebsiella pneumoniae [24]): > 100 µg/mL
- MIC (Staphylococcus aureus [25]): > 100 µg/mL
- MIC (Pseudomonas aeruginosa [26]): > 100 µg/mL
- MIC (Proteus mirabilis [27]): > 100 µg/mL
- MIC (Serratia marcescens [28]): > 100 µg/mL
Compound: CC(C)(CO)SC1CC(=O)N1 (stereo not drawn)
